# A selection: hits, their analogues and other compounds. The true share with any hit is near 1.1%.
# SR-BI DiI-HDL act: activators of SR-BI mediated DiI-HDL uptake, primary screen, ldlA[mSR-BI] CHO cells, DiI fluorescence | 3 h; 100 = double the neutral-control signal | 0.096% of 320,000 active | activation, % at 12.5 µM | AID 504775, 2011;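 active means mean replicate activation of at least 60% and every replicate at or above 60%; inconclusive means mean or all-replicate condition met, but not both; inactive means mean below 60% and not all replicates reaching 60%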
#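 Material: SR-BI-overexpressing, LDLR-lacking CHO cells | Dosing: Single compound concentration, delivered by pin transfer | Probe or stimulus: Labelled HDL, 10 µg/mL | Signal: Bottom-read cell fluorescence after medium removal, ex 550/em 595 nm | Schedule: 3 h, 37 °C | Evaluation: HDL uptake via cellular fluorescence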
# SR-BI DiI inh: inhibitors of SR-BI mediated HDL lipid uptake, primary screen, ldlA[mSR-BI] cells, fluorescence, single point | ldlA[mSR-BI] CHO cells, DiI-HDL uptake fluorescence, 3 h | 0.96% of 320,000 active | inhibition, % at 12.5 µM | Scavenger receptor class B member 1 (Mus musculus), Q61009;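 active means mean replicate inhibition of at least 70% and a set share of replicates each scoring 70 or more; inconclusive means meets just one of the two criteria; inactive means fails both criteria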
# CDK5 p35 inh: inhibitors of human CDK5/p35 kinase, primary screen, biochemical, single concentration | Cyclin-dependent kinase 5 (Homo sapiens) + Cyclin-dependent kinase 5 activator 1 (Homo … | inhibition, % at 10 µM | 0.01% of 330,000 active | Recombinant CDK5/p35, ADP-Glo luminescence, 60 min;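 active means highest replicate inhibition of at least 50% and at least 75% of replicates reaching 50%; inconclusive means only one of the two criteria met; inactive means both criteria failed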
# Target sequence (Q00535 whole entry, looked up): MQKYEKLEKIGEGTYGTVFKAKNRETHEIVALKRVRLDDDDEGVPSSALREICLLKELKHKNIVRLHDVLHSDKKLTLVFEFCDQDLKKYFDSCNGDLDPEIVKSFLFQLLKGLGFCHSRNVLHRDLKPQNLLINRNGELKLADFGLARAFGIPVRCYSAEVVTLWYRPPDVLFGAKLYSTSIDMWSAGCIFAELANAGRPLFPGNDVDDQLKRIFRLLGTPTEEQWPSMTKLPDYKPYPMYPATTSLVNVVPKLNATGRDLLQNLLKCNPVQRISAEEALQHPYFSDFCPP
# Target sequence (Q15078 whole entry, looked up): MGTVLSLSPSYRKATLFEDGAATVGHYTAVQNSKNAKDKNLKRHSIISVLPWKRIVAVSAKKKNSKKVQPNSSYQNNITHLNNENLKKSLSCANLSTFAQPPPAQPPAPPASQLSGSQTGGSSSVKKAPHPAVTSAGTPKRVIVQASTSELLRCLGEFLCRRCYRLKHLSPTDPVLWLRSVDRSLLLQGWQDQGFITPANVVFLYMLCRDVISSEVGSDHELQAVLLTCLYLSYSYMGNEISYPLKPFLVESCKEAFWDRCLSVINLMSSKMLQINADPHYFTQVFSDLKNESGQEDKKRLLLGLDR
# GSK3 alpha inh: blockers of GSK3A enzyme activity – biochemical, luminescence, cell-free homogeneous, HTS, primary screen | 0.1% of 320,000 active | GSK-3 alpha kinase, ADP-Glo luminescence, 60 min | inhibition, % at 10 µM | AID 2650, 2010;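 active means more than half of replicates show inhibition above 20%; inconclusive means some but at most half of replicates above 20% inhibition; inactive means no replicate shows inhibition above 20%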;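 further: GST-tagged GSK-3 alpha with peptide substrate and 25 µM ATP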
# GSK3B inh: human GSK3beta kinase inhibitors, primary screen, biochemical, cell-free homogeneous, HTS | GST-GSK3beta kinase, ADP-Glo luminescence, 60 min; hits give low values | activity score (negative = inhibition), % at 10 µM | 0.038% of 300,000 active;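 active means more than half of replicate wells score below -50%, meaning over 50% inhibition versus plate controls; inconclusive means some replicates but at most half score below -50%; inactive means no replicate scores below -50%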
#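 Test system – GST-tagged human GSK3beta kinase, cell-free · Incubation – 60 min enzyme reaction, room temperature · Signal – ADP-Glo luminescence · Also added – peptide substrate and ATP at 25 µM · Controls – DMSO neutral wells and GW8510 at 20 µM as positive · Buffer or medium – Tris/MgCl2 kinase buffer · Measure – Luminescence-derived activity versus plate DMSO and GW8510 wells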
# Hits are given with their value; . = inactive; ? = inconclusive; / = no result shown.
SMILES,SR-BI DiI-HDL act,SR-BI DiI inh,CDK5 p35 inh,GSK3 alpha inh,GSK3B inh
CCN(CC1CCCO1)C(=O)c1cc(COc2cc(C)c(Cl)c(C)c2)on1 (configuration not stated),.,.,.,/,.
COc1ccc(/C=N/NC(=O)Cc2csc(Nc3cccc(C(F)(F)F)c3)n2)c(OC)c1,.,?,.,.,.
CCN1C(=O)/C(=C2/C(=O)N3c4c(cc(OC(C)=O)cc42)C(C)=CC3(C)C)SC1=S,.,86.0,.,.,.
COc1ccc2cnn(-c3ccc(OC(F)(F)F)cc3)c(=O)c2c1OC,.,.,.,.,.
O=C1CC(N2CCN(c3ncccn3)CC2)C(=O)N1CCc1ccccc1 (configuration not stated),.,.,.,.,.
CCOc1cccc(/C=N/NC(=O)c2ccc3c(c2)OCCO3)c1O,.,87,.,.,.
COc1cc(/C=C/c2ccc3cccc(O)c3n2)cc(Br)c1OC,.,82,.,.,.
CCCCOc1ccc(-c2ncc(N)cn2)cc1,312.7,.,.,.,.
CCN(CC)S(=O)(=O)c1ccc(NC(=O)c2ccc(Cl)nc2)cc1,.,76,.,.,.
CNc1nc(Nc2ccc([N+](=O)[O-])cc2)nc(OCC(F)(F)F)n1,.,.,.,.,.
Cc1ccc(C(=O)COc2ccccc2C(=O)Nc2ccccc2)cc1,.,.,.,.,.
COc1ccccc1NC(=O)Nc1nc(CC(=O)Nc2ccc(OC)c(OC)c2)cs1,.,82,.,.,.
CCc1ccc(NC(=O)c2ccc(OC)c([N+](=O)[O-])c2)cc1,.,76,.,.,.
O=C(CCn1c(=O)c2cccn2c2ccccc21)Nc1ccc(F)cc1,.,74.9,.,.,.
S=C(Nc1cccnc1)Nc1cccc2cnccc12,.,.,.,59,.
Cc1ccc(S(=O)(=O)Nc2ccccc2C=Nc2cccc(C)c2C)cc1,.,.,.,.,.
COc1ccccc1N(Cc1ccccc1)S(=O)(=O)c1cccc(C(=O)NC2CC(C)(C)NC(C)(C)C2)c1,.,.,.,.,.
Cc1cccc(C)c1-n1c(C)cc(/C=N\Nc2ccc([N+](=O)[O-])cn2)c1C,.,80.1,.,.,.
O=C(c1noc2c1CCCC2)N1CCCC(N2CCN(c3ccccc3F)CC2)C1 (configuration not stated),.,73,.,.,.
Cc1onc(-c2c(F)cccc2Cl)c1C(=O)Nc1cc(S(=O)(=O)N2CCCCC2)ccc1O,.,.,.,/,/
CC(C)N(CCNC(=O)c1ccc(CS(=O)(=O)c2c(Cl)cccc2Cl)o1)Cc1ccccc1,.,.,.,.,.
CN(CC(=O)Nc1ccccc1Cl)C(=O)c1cccc(S(=O)(=O)N2CCN(Cc3ccccc3)CC2)c1,.,.,.,.,.
COc1cc(/C=C/C(=O)N2CCN(CC(O)COc3ccccc3)CC2)cc(OC)c1OC (configuration not stated),.,79,.,.,.
COc1ccccc1NC(=O)c1cc(-c2cc(OC)c(OC)c(OC)c2)nc2ccccc12,.,.,.,.,.
CC(=O)Nc1ccc(NC(=O)c2cc(=O)c3ccc(C)cc3o2)cc1,.,.,.,.,.
CCCOc1ccc(-c2nc[nH]c2[N+](=O)[O-])cc1,.,.,.,.,.
CCn1c2ccccc2c2cc(NC(C)=O)ccc21,.,.,.,.,.
O=[N+]([O-])c1cccc(-c2nc3ccccc3s/c2=N/O)c1,.,.,.,.,.
Cc1ccccc1NC(=O)c1ccc(CN(c2ccccc2)S(=O)(=O)c2ccccc2)cc1,.,.,.,.,.
CN(C)S(=O)(=O)c1cccc(NC(=S)NCCCn2ccnc2)c1,.,.,.,.,.
